LGR2 antag: inhibitors of bursicon-induced LGR2 CRE-luciferase signal, primary screen, cell-based, HEK293, CRE-luciferase reporter, bursicon stimulation. Drosophila bursicon receptor LGR2 (rickets). bursicon-stimulated, 4 h. inhibition, % at 9.99 µM. 0.35% of 380,000 active;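 active = drop in luminescence signal, shown as inhibition above about 50% in the replicate tests, limit read from the data, passing the limit was not always enough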;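 also: agonist challenge used bursicon conditioned medium at about half maximal strength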
XiGFP reactiv: activators of inactive X chromosome reactivation, primary screen, imaging, XiGFP fibroblasts, GFP high-content imaging, set 2; XiGFP mouse fibroblasts, % GFP-positive cells imaging, 3 d; cells co-treated with 5-aza-dC sensitizer; scaled so ellipticine positive control = 100%; 0.055% of 360,000 active; activation, % at 7.58 µM; AID 743238, 2013;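 active = mean normalized replicate activation at least 10% and every replicate at or above 10%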;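 also: 0% = median of on-plate neutral control wells and 100% = ellipticine 6 µM median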
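System: SV40-immortalized XiGFP fibroblast cells, line 68-5-11 / Incubation: 3-day compound exposure, then 15 min fixation at room temperature / Compound: single concentration per compound, delivered by pin transfer / Buffer or medium: DMEM plus 5-aza-dC sensitizer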
EWS-Fli inh: EWS/Fli-driven NR0B1 reporter inhibitors, primary screen, A673 cells, NR0B1 luciferase, luminescence, MLPCN library; viability-normalised; inhibition, % at 12.6 µM; 0.67% of 350,000 active;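 active = mean inhibition of at least 50% after viability correction, with every replicate also passing that limit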;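 also: firefly luciferase signal divided by Alamar Blue viability fluorescence both relative to DMSO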
TWEAK Fn14 block: inhibitors of TWEAK-Fn14 signaling, primary screen, luciferase reporter cells, uHTS. TWEAK-stimulated Fn14 reporter cells, luciferase luminescence, 8 h. inhibition, % at 10 µM. 2% of 360,000 active; in the data active = inhibition above about 50%
TROY signal inh: inhibitors of TROY-driven NF-kB signaling, primary screen, Q293 LMP1-TROYcd cells, NF-kB luciferase, uHTS; 0.98% of 360,000 active; inhibition, % at 10 µM; Q293 LMP1-TROYcd NF-kB luciferase reporter, 4 h;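 active = compounds whose plate-normalised and pattern-corrected inhibition of the luciferase reporter signal at the single screening dose is 50% or more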
FN deposit inh: inhibitors of fibronectin matrix deposition, primary screen, AH1F cells, Alexa488-fibronectin fluorescence, plate reader. inhibition, % at 12.6 µM. AID 743247, 2014. AH1F fibroblasts, overnight. 0.086% of 350,000 active;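 active = mean inhibition across replicates of 30% or more, regardless of how many single replicates reach that level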;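 also: positive control wells lacked labelled fibronectin entirely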
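Material: AH1F fibroblast monolayer depositing Alexa488-labelled fibronectin into matrix / Amount: 10000 AH1F cells per well / Signal: fluorescence 485/525 nm / Medium: DMEM, 2% serum / Compound: single dose, pinned / Incubation: 1 h cell adhesion before compound, then overnight fibronectin incubation / Reagent: Alexa488-FN, 24 nM final / Read-out: inhibition of fibronectin deposition signal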
Numbers without * were called inactive. The list is not random: actives were taken first. Their share in the collection is about 2.3%.

For COc1ccccc1NS(=O)(=O)c1cc(NC(=O)C2=NNC(=O)CC2)ccc1C the results were LGR2 antag 13, XiGFP reactiv 0, EWS-Fli inh -20, TWEAK Fn14 block 2, TROY signal inh 5 and FN deposit inh -3.
For CCCNC(=O)N1[C@H](C#N)[C@H](c2ccccc2-c2ccc(OC)cc2)[C@@H]1CO the results were LGR2 antag 14, XiGFP reactiv 0, EWS-Fli inh 11 and FN deposit inh -4.
For COc1ccccc1C(=O)Nc1ccc2c(c1)OC[C@@H](C)N(C(C)=O)C[C@H](C)[C@@H](OC)CN(C)C2=O the results were LGR2 antag -13, XiGFP reactiv 0, EWS-Fli inh 5 and FN deposit inh 2.
`O=C(Nc1ccccc1)c1cc(C2CCCN(C(=O)C3CC3)C2)on1` (stereo unspecified) gave LGR2 antag 84*, XiGFP reactiv 0, EWS-Fli inh 50, TWEAK Fn14 block 93* and TROY signal inh 76*.
For Clc1ccc2nc(-c3ccccc3)cn2c1 the results were LGR2 antag 34, XiGFP reactiv 0, EWS-Fli inh 14, TWEAK Fn14 block 61*, TROY signal inh 9 and FN deposit inh 1.
C#CCOCCOCCOCCNc1nc(N2CCN(C(=O)CCCCCCCCCCNC(=O)[C@H]([C@@H](C)CC)n3cc(CCCCCN)nn3)CC2)nc(N2CCN(C(=O)CCCCCCCCCCNC(=O)[C@@H]([C@H](C)O)n3cc(C)nn3)CC2)n1 was read as TWEAK Fn14 block 50 and TROY signal inh 67*.
Cc1ccc(S(=O)(=O)N(C)C[C@@H]2Oc3ccc(NC(=O)C4CC4)cc3C(=O)N([C@@H](C)CO)C[C@@H]2C)cc1 was read as LGR2 antag 13, XiGFP reactiv -1, EWS-Fli inh 5 and FN deposit inh -14.
Cc1ccc2nc(NC(=O)c3ccccn3)sc2c1 was read as LGR2 antag 103*, XiGFP reactiv 2, EWS-Fli inh 84*, TWEAK Fn14 block 98*, TROY signal inh 86* and FN deposit inh 7.
CCN1C(=O)[C@@H]2[C@@H](c3ccc(SC4CCCCC4)cc3)N3CCCC[C@@]3(C(=O)OC)[C@@H]2C1=O was read as XiGFP reactiv 0, EWS-Fli inh 2, TWEAK Fn14 block 61*, TROY signal inh 63* and FN deposit inh 2.
`CNC[C@@H]1Oc2ccc(NS(=O)(=O)c3ccc(OC)cc3)cc2C(=O)N([C@H](C)CO)C[C@H]1C` gave LGR2 antag -24, XiGFP reactiv 0, EWS-Fli inh -1 and FN deposit inh -2.
For O=C(CCl)NCc1cc(-c2ccc(Cl)cc2)no1 the results were LGR2 antag 15, XiGFP reactiv 0, EWS-Fli inh 62*, TWEAK Fn14 block 7, TROY signal inh -4 and FN deposit inh 0.
Screening CC(C)c1ccc(NC(=O)CCNS(=O)(=O)c2cccc3nsnc23)cc1 returned LGR2 antag 12, TWEAK Fn14 block 0 and TROY signal inh 5.
O=C(NCC(c1cccnc1)N1CCN(c2ccc(F)cc2)CC1)C1CCCCC1 (stereo unspecified) was read as TWEAK Fn14 block 14 and TROY signal inh 1.
For Cc1cccc(OCc2n(CC(=O)OC3CC(C)CCC3C(C)C)c3ccccc3[n+]2C)c1 (stereo unspecified) the results were TWEAK Fn14 block 75* and TROY signal inh 64*.
For COc1ccc(CCNC(=O)c2ccc(CSc3ccc(Cl)cc3)o2)cc1OC the results were LGR2 antag 2, XiGFP reactiv 0, EWS-Fli inh 14, TWEAK Fn14 block 68*, TROY signal inh 44 and FN deposit inh 9.
`O=C(NNS(=O)(=O)c1ccc(F)cc1)c1ccc(S(=O)(=O)N2CCCCC2)cc1` gave LGR2 antag 0, XiGFP reactiv 0, TWEAK Fn14 block 2, TROY signal inh -14 and FN deposit inh -9.
For CCS(=O)(=O)NCC[C@H]1CC[C@@H](NC(=O)C2CCCC2)[C@H](CO)O1 the results were LGR2 antag 0, XiGFP reactiv 0 and EWS-Fli inh 6.
